Measurements published in ChEMBL document CHEMBL1158154, “Design and synthesis of novel 2-pyridone peptidomimetic falcipain 2/3 inhibitors” (Bioorg Med Chem Lett, 2008).

Columns and labels:
[1] = molecular target: T1, Cysteine protease falcipain-3 (Plasmodium falciparum, UniProt Q9NBA7); assay: Inhibition of Plasmodium falciparum recombinant falcipain-3
T1 sequence (Q9NBA7 whole entry): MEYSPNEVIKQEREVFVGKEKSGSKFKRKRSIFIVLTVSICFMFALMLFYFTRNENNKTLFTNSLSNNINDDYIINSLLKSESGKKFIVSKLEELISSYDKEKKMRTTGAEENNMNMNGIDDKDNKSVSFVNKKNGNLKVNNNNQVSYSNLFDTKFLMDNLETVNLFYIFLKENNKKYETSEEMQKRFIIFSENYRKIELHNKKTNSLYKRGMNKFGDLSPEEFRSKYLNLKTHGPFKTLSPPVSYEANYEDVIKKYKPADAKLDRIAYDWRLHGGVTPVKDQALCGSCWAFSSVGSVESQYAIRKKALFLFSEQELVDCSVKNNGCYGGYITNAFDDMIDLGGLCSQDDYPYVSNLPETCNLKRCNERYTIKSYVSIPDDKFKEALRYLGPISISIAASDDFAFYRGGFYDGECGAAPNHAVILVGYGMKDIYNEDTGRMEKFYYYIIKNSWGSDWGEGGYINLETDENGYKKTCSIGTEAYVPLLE

[2] = tested on: Plasmodium falciparum; assay: Antimalarial activity against Plasmodium falciparum Itg2 in human erythrocytes by [3H]hypoxanthine uptake; type: functional, organism-based
[3] = tested on: Plasmodium falciparum; assay: Antimalarial activity against chloroquine-sensitive Plasmodium falciparum 3D7 in human erythrocytes by [3H]hypoxanthine uptake; type: functional, organism-based
Outline: (§1)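 P. falciparum kept in continuous culture in human erythrocytes; compounds tested in triplicate on parasite-infected red cells. Growth read as parasite [3H]-hypoxanthine incorporation, and IC50 derived from it. TM6 is a chloroquine-resistant strain and 3D7 a chloroquine-sensitive strain.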

[4] = tested on: Plasmodium falciparum; assay: Antimalarial activity against chloroquine-resistant Plasmodium falciparum TM6 in human erythrocytes by [3H]hypoxanthine uptake; type: functional, organism-based; outline: as §1
[5] = molecular target: T2, Falcipain 2 (Plasmodium falciparum, UniProt Q9N6S8); assay: Inhibition of Plasmodium falciparum recombinant falcipain-2
T2 sequence (Q9N6S8 whole entry): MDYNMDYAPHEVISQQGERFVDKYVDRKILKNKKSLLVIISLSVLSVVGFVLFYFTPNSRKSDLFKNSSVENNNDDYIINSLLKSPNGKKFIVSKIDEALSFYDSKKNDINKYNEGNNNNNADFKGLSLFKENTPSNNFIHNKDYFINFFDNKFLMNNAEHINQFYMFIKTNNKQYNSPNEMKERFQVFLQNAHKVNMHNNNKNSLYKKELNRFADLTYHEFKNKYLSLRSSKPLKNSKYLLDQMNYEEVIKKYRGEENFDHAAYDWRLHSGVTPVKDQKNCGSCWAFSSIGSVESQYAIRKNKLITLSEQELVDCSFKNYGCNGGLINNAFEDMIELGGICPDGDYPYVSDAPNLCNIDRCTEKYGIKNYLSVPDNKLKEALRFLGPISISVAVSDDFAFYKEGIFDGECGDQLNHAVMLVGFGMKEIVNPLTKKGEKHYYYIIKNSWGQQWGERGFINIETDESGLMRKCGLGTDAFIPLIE

Row | IC50 [2] | SMILES | IC50 [1] | IC50 [3] | IC50 [4] | IC50 [5]
1 | 0.003 µM | CC(C)C[C@H](NC(=O)N1CCOCC1)C(=O)N[C@H](/C=C/S(=O)(=O)c1ccccc1)CCc1ccccc1 | 0.021 µM | – | – | –
2 | – | COC(=O)/C=C/[C@H](CCc1ccccc1)n1cccc(NC(=O)OCc2ccccc2)c1=O | > 25 µM | 27.9 µM | 35.3 µM | 19 µM
3 | – | O=C(Nc1cccn([C@H](/C=C/S(=O)(=O)c2ccccc2)Cc2ccccc2)c1=O)OCc1ccccc1 | – | 35.7 µM | 36 µM | –
4 | – | O=C[C@H](Cc1ccccc1)n1cccc(NC(=O)OCc2ccccc2)c1=O | – | 37.3 µM | 36 µM | –
5 | – | O=C[C@H](CCc1ccccc1)n1cccc(NC(=O)OCc2ccccc2)c1=O | > 25 µM | 31 µM | 22.7 µM | 10.9 µM
6 | – | O=C(Nc1cccn([C@H](/C=C/S(=O)(=O)c2ccccc2)CCc2ccccc2)c1=O)OCc1ccccc1 | – | 5.7 µM | 9 µM | –
